Reference: ChEMBL document CHEMBL1126644, “Structure-activity relationships in the trans-hexahydroindolo[4,3-ab]phenanthridine ("benzergoline") series. 2. Resolution, absolute configuration, and dopaminergic activity of the selective D1 agonist CY 208-243 and its implication for an "extended rotamer-based dopamine receptor model"” (1993)

Assays:
[1] = species on record: Bos taurus; assay: In vitro percent maximal stimulation relative to dopamine (125 uM) in bovine retina; type: functional
How it was run: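 Bovine retina adenylate cyclase stimulation, expressed as a percentage of the maximal effect produced by 125 μM dopamine.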

[2] = In vitro potency against adenylate cyclase in bovine retina; type: tissue-based
How it was run: (§1)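 Dopamine-sensitive adenylate cyclase assay on bovine retina tissue. Values are means of two to six independent experiments, each run in triplicate.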

[3] = species on record: Rattus norvegicus; assay: Tested in vitro for percent maximal inhibition in rat striatal slices (% of control) expressed as change of S2/S1 versus control at 1 uM
[4] = species on record: Rattus norvegicus; assay: In vitro potency in rat striatal slices by electrically evoked acetylcholine release; type: functional
[5] = Compound was evaluated for in vitro potency against adenylate cyclase in bovine retina; type: tissue-based; how it was run: as §1
[6] = species on record: Rattus norvegicus; assay: Tested in vitro for percent maximal inhibition in rat striatal slices (% of control) expressed as change of S2/S1 versus control at 1 uM; remark: listed apart in the source

Structure (SMILES) | Relative to DA [1] [%] | pD2 [2] | inhibition at 1 µM [3] [%] | pD2 [4] | pD2 [5] | inhibition at 1 µM [6] [%]
CN1CCC[C@@H]2Cc3c(O)cccc3C[C@H]21 | 14 | 6.15 | 62 | 7.3 |  | 
Oc1cc2c(cc1O)C(c1ccccc1)CNCC2 (centres undefined) [SKF-38393] | 58 | 6.6 | 0 |  |  | 
CN1Cc2ccccc2[C@@H]2c3cccc4[nH]cc(c34)C[C@H]21 (stereo in doubt) [listing 1 of 2 here] | 68 |  |  |  |  | 
Oc1ccc([C@@H]2CNCc3ccccc32)cc1O | 86 | 6 | 0 |  |  | 
CN1Cc2ccccc2[C@@H]2c3cccc4[nH]cc(c34)C[C@H]21 (stereo in doubt; (+)-1) | 0 |  |  |  |  | 
CN1CCc2cccc3c2[C@H]1Cc1ccc(O)c(O)c1-3 [APOMORPHINE] | 38 | 6.2 | 85 | 7.5 |  | 
CN1Cc2ccccc2[C@@H]2c3cccc4[nH]cc(c34)C[C@H]21 (stereo in doubt) [listing 2 of 2 here] |  |  |  |  | 6.9 | 
CN1Cc2ccccc2[C@@H]2c3cccc4[nH]cc(c34)C[C@H]21 (racemic) [listing 1 of 2 here] |  | 6.1 |  |  |  | 
CN1CCC[C@@H]2c3cccc4[nH]cc(c34)C[C@H]21 | 24 | 5.2 | 30 | 7.5 |  | 
CN1Cc2ccccc2[C@@H]2c3cccc4[nH]cc(c34)C[C@H]21 (racemic) [listing 2 of 2 here] | 57 |  |  |  |  | 0
